# Activity calls are given as the source filed them. No cut-off for these calls is given here.
# Legend:
# Plasmodium falciparum [1] = test: In vitro antimalarial activity against multidrug-resistant Plasmodium falciparum K1; type: functional, organism-based
# Method in brief: (§1)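 Cultured P. falciparum K1 (multidrug-resistant) tested by microculture radioisotope technique (Desjardins); growth measured as [3H]hypoxanthine uptake; EC50 taken as the concentration giving 50% reduction in parasite growth; chloroquine diphosphate and artemisinin as standards.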
# [2] = Cytotoxicity against african green monkey kidney fibroblast (vero cell); type: functional, cell-based; details: Chlorocebus sabaeus
# Method in brief: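 Vero (African green monkey kidney fibroblast) cytotoxicity run by the colorimetric method of Skehan and co-workers.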
# [3] = test system: Mycobacterium tuberculosis; test: Growth inhibitory activity against Mycobacterium tuberculosis H37R; type: functional
# Method in brief: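 M. tuberculosis H37Ra growth inhibition measured by microplate Alamar Blue assay (MABA); read-out as MIC; isoniazid and kanamycin sulfate run as reference drugs.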
# Plasmodium falciparum [4] = test: In vitro antimalarial activity against multidrug-resistant Plasmodium falciparum K1; Not active; type: functional, organism-based; method in brief: as §1
# Vero = test: Cytotoxicity against african green monkey kidney fibroblast (vero cell) at a concentration less than 50 ug/mL; Inactive; type: functional, cell-based; details: Chlorocebus sabaeus
SMILES,EC50 (Plasmodium falciparum [1]) [µg/mL],IC50 [2] [µg/mL],MIC [3] [µg/mL],IA (Plasmodium falciparum [4]),IA (Vero)
CCN(CC)CCCC(C)Nc1ccnc2cc(Cl)ccc12.O=P(O)(O)O.O=P(O)(O)O (stereo unspecified) [CHLOROQUINE PHOSPHATE],0.16,,,,
CCOC(=O)[C@@]1(CCC2OCCO2)CC[C@@]2(c3ccccc3)O[N@@]12,14.7,> 50,200,,
CCOC(=O)[C@]1(C2C[C@H]2C(=O)OC)CC[C@@]2(c3ccccc3)O[N@]21 (stereo partly specified),,> 50,200,inactive,
CCOC(=O)[C@]1(CCC2OCCO2)CC[C@@]2(c3ccccc3)O[N@@]12,,> 50,,inactive,
CCOC(=O)[C@@]1(C2C[C@H]2C(=O)OC)CC[C@@]2(c3ccccc3)O[N@]21 (stereo partly specified),15.9,43.4,100,,
CCOC(=O)[C@]1(CCCc2ccccc2)CC[C@@]2(c3ccccc3)O[N@@]12,,> 50,25,inactive,
CCC[C@@]1(C(=O)OCC)CC[C@@]2(c3ccccc3)O[N@@]12,,> 50,100,,
C=CCC[C@]1(C(=O)OCC)CC[C@@]2(c3ccccc3)O[N@@]12,44.2,,,,
CCOC(=O)[C@@]1(CCCc2ccccc2)CC[C@@]2(c3ccccc3)O[N@@]12,2.9,,200,,inactive
CCCCC[C@@]1(C(=O)OCC)CC[C@@]2(c3ccccc3)O[N@@]12,,> 50,100,inactive,
Cc1c2ccncc2c(C)c2c1[nH]c1ccccc12 [ELLIPTECINE],,1,,,
C=CCCC[C@]1(C(=O)OCC)CC[C@@]2(c3ccccc3)O[N@@]12,13.9,,,,
CCC[C@]1(C(=O)OCC)CC[C@@]2(c3ccccc3)O[N@@]12,21.7,28.9,100,,
CCCCC[C@]1(C(=O)OCC)CC[C@@]2(c3ccccc3)O[N@@]12,3.1,,100,,inactive
C[C@@H]1CC[C@H]2[C@@H](C)C(=O)O[C@@H]3O[C@@]4(C)CC[C@@H]1[C@]32OO4 [ARTEMISININ],0.0011,,,,
NNC(=O)c1ccncc1 [ISONIAZID],,,0.05,,
CCOC(=O)[C@@]1(CCC=C(C)C)CC[C@@]2(c3ccccc3)O[N@@]12,21.9,,,,
CCOC(=O)[C@]1(C)CC[C@@]2(c3ccccc3)O[N@@]12,,> 50,200,,
CCOC(=O)[C@@]1(C)CC[C@@]2(c3ccccc3)O[N@]21,4.6,> 50,200,,
CCCC[C@]1(C(=O)OCC)CC[C@@]2(c3ccccc3)O[N@@]12,2.4,,100,,inactive
CCCC[C@@]1(C(=O)OCC)CC[C@@]2(c3ccccc3)O[N@@]12,,,100,inactive,inactive

# From ChEMBL document CHEMBL1145788, “Synthesis of ethyl 5-phenyl-6-oxa-1-azabicyclo[3.1.0]hexane-2-carboxylate derivatives and evaluation of their antimalarial activities” (J Med Chem, 2003)
